Compound activity: PubChem, several laboratories
The list is not random: actives were taken first. Their share in the collection is about 1.7%.
CSN inh – inhibitors of CSN-mediated cullin deneddylation, primary screen, biochemical, fluorescence polarization, uHTS; hit rate 0.38% among 360,000; AID 651999, 2013; inhibition, % at 12.5 µM; Purified CSN, SCF-Nedd8-OG deneddylation;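 active = pattern-corrected inhibition above about 35%, with an unprinted fluorescence ratio check between 0.5 and 1.5, limit read from the data, passing the limit was not always enough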
Target sequence (Q92905 whole entry, looked up, one chain of several): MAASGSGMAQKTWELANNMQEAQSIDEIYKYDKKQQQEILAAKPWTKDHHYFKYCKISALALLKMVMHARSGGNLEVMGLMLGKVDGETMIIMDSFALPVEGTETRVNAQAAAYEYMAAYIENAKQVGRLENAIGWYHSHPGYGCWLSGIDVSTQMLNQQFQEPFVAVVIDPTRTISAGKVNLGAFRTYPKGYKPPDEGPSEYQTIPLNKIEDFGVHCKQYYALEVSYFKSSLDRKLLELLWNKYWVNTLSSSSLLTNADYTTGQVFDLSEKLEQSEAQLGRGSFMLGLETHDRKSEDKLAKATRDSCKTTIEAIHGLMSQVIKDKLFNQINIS
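Assay system: Purified human Csn5 enzyme expressed in HEK293T cells | Amount: Enzyme 0.24 nM | Measured by: Fluorescence polarization readout | Medium: Tris/NaCl/DTT buffer, pH 7.5 | Compound dosing: One concentration, 12.5 µM, 0.25% DMSO | Times: 90 min incubation of compound, enzyme and substrate at room temperature | Control set: no-enzyme wells high, enzyme-with-substrate wells low | Read-out: % inhibition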
TPT1 inhibitor – Candida albicans TPT1 enzyme inhibitors, primary screen, biochemical, fluorescence polarization; inhibition, % at 5 µM; AID 1962, 2009; hit rate 0.81% among 300,000; recombinant caTPT1, FP RNA substrate dephosphorylation;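 active = inhibition above the mean of all tested compounds plus 3 SD, set per screening campaign, cut at about 24% in these data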
IDE cell activ – human IDE activators in live cells, primary screen, fluorescence polarization, HEK cells, FAbeta-B substrate. FAbeta-B cleavage; 0% vehicle, 100% cell-free pure enzyme wells. activation, % at 5.96 µM. hit rate 0.073% among 340,000. AID 493087, 2011;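 active = activation above the mean of all tested compounds plus 3 SD, set per screening campaign, cut at about 17% in these data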
HNF4A DNA FP – change in binding of human HNF4A to DNA, primary screen, biochemical, fluorescence polarization, FITC-DNA; Hepatocyte nuclear factor 4-alpha (Homo sapiens), P41235; 1 h; activity change, % at 10 µM; hit rate 0.3% among 360,000; AID 1224865, 2016; in the data active = activity change above about 30%, passing the limit was not always enough
Rpn11 block – Rpn11 (PSMD14) deubiquitinase inhibitors, primary screen, biochemical, fluorescence polarization, uHTS | 26S proteasome non-ATPase regulatory subunit 14 (Homo sapiens), O00487 | human 26S proteasome, Ub4-pepOG fluorescence polarization; 20S core pre-blocked with epoxomicin | calls only at 20 µM | hit rate 0.59% among 360,000;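 active = inhibition at 20 µM, scaled to each plate's controls, above about 33%, limit read from the data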
Target sequence (O00487 whole entry, looked up): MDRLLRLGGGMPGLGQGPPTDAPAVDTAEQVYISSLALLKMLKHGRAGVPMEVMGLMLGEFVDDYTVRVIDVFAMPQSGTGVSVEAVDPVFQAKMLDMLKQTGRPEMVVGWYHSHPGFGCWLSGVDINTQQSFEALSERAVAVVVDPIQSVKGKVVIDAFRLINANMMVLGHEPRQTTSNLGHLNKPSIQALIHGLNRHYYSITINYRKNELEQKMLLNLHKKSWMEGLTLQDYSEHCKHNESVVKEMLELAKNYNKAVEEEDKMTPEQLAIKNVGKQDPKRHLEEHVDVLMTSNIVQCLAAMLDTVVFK
IDE cell inh – human IDE inhibitors in live cells, primary screen, fluorescence polarization, HEK cells, FAbetaB substrate | Insulin-degrading enzyme (Homo sapiens), P14735 | FAbetaB cleavage | inhibition, % at 5.59 µM | hit rate 0.41% among 320,000 | AID 434962, 2010;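 active = percent inhibition above the average of all tested compounds plus 3 SD, set per screening campaign, cut at about 16% in these data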;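 also: IDE supplied by intact live HEK cells; FP after avidin binding of uncleaved biotin substrate so inhibition keeps polarization high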
TPT1 inh confirm – Candida albicans TPT1 inhibitors, confirmation, biochemical, fluorescence polarization, triplicate. shares compounds with TPT1 inhibitor. recombinant caTPT1, RNase T1 coupled. inhibition, % at 5 µM. hit rate 74% among 2,400;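 active = inhibition above the primary screen limit, the mean inhibition of all tested compounds plus 3 SD, cut at about 25% in these data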
RNase T1 counter – RNase T1 inhibitors, counter-screen for TPT1 inhibitor project, biochemical, fluorescence polarization | shares compounds with TPT1 inhibitor | RNase T1 cleavage, 1536-well | inhibition, % at 5 µM | hit rate 83% among 2,400 | AID 2153, 2009;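 active = inhibition above the solvent-only control well mean plus 3 SD, limit set per screening run, cut at about 23% in these data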;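 also: inhibitors block cleavage so intact labeled substrate keeps polarization high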
IDE inh confirm – human IDE inhibitors in live cells, confirmation, fluorescence polarization, HEK cells, FAbetaB substrate | shares compounds with IDE cell inh | FAbetaB cleavage | inhibition, % at 5.59 µM | hit rate 51% among 1,200;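 active = mean inhibition across triplicate wells above the cutoff set by the earlier primary insulin-degrading enzyme screen, cut at about 16% in these data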
HEK293 tox – cytotoxicity in HEK cells, cytotoxicity control for IDE inhibitor project, cell-based, luminescence; hit rate 28% among 1,200; inhibition, % at 5.59 µM; AID 449730, 2010; HEK293 cytotoxicity, ATP luminescence; shares compounds with IDE cell inh; in the data active = inhibition above about 22%
IDE FP artifact – fluorescent or optically active artefacts, dose response, artefact control for IDE inhibitor project, biochemical, fluorescence polarization; AID 588718, 2011; FP counterscreen for fluorescent artifacts, IDE probe project; shares compounds with IDE cell inh; IC50, µM; 30 tested, under 10 active; call rule not given here
Large screens that a line does not name were inactive (follow-up assays come after a bar, where shown).

COc1ccc(C(CNC(=O)CNC(=O)c2ccc(F)cc2)N2CCCC2)cc1 (configuration not stated)	none (no result: TPT1 inhibitor)
CCN(C(=O)COC(=O)/C=C/c1ccccc1Cl)c1c(N)n(Cc2ccccc2)c(=O)[nH]c1=O	none (no result: TPT1 inhibitor, IDE cell inh)
O=C1CCC/C(=N/NC(=O)c2sc3ccccc3c2Cl)C1	TPT1 inhibitor 98, IDE cell inh 26 (not shown: Rpn11 block) | TPT1 inh confirm 110 | RNase T1 counter 108 | IDE inh confirm 27 | HEK293 tox inactive
Cc1cccc(-n2c(SCC(=O)O)nc3sc4c(c3c2=O)CCC4)c1	none
COc1ccccc1C(=O)NNC(=O)c1cccc([N+](=O)[O-])c1	none
CC1=CC2=NC(=O)/C(=C/c3coc4ccc(Cl)cc4c3=O)C(=N)N2O1	TPT1 inhibitor 78, IDE cell inh 62 (not shown: Rpn11 block) | TPT1 inh confirm 73 | RNase T1 counter 77 | IDE inh confirm 97 | HEK293 tox inactive
CCN(CC)C(=O)Cn1c(C)c(/C=C/c2cc[n+](C)cc2)c2ccccc21	CSN inh 99, TPT1 inhibitor 108, IDE cell inh 26 (not shown: Rpn11 block) | TPT1 inh confirm 108 | RNase T1 counter 107 | IDE inh confirm 24 | HEK293 tox inactive
C=CCn1c(C)c(/C=C/c2cc[n+](C)cc2)c2ccccc21	TPT1 inhibitor 119, IDE cell inh 87 (not shown: Rpn11 block) | TPT1 inh confirm 127 | RNase T1 counter 122 | IDE inh confirm 97 | HEK293 tox 78
CSC1=NSC2=NC(=O)/C(=C/c3coc4ccc(O)cc4c3=O)C(=N)N12	TPT1 inhibitor 70, IDE cell inh 30 (not shown: Rpn11 block) | TPT1 inh confirm 116 | RNase T1 counter 113 | IDE inh confirm 37 | HEK293 tox inactive
CC(=O)Nc1ccn(-c2ccccc2)n1	none
Cc1cc(Oc2ccc([N+](=O)[O-])cc2)nc(N2CCOCC2)n1	none
O=C(O)c1coc2ccccc12	none (no result: CSN inh, IDE cell activ, HNF4A DNA FP, Rpn11 block)
CCN1CCC2(CC1)C(C#N)=C(N)Oc1c2sc2nc(C)cc(C)c12	TPT1 inhibitor 64, IDE cell inh 35 | TPT1 inh confirm inactive | RNase T1 counter 25 | IDE inh confirm inactive | HEK293 tox inactive
N=C1/C(=C\c2coc3ccccc3c2=O)C(=O)N=C2SC=CN12	TPT1 inhibitor 40, IDE cell inh 48 (not shown: Rpn11 block) | TPT1 inh confirm 34 | RNase T1 counter 47 | IDE inh confirm 80 | HEK293 tox inactive
CN1CCN(C(=O)c2cc3c(c(-c4cccc(-c5cccnc5)c4)n2)[C@@H](CCO)N(C(=O)CC2CC2)C3)CC1	none (no result: TPT1 inhibitor, IDE cell activ, Rpn11 block, IDE cell inh)
CSC1=NSC2=NC(=O)/C(=C/c3coc4ccccc4c3=O)C(=N)N12	TPT1 inhibitor 52, IDE cell inh 72 | TPT1 inh confirm 60 | RNase T1 counter 62 | IDE inh confirm 45 | HEK293 tox inactive
CCOc1cc(N(CC)CC)ccc1/C=C(/C#N)c1nc2ccccc2[nH]1	TPT1 inhibitor active, IDE cell inh 108 (not shown: Rpn11 block) | TPT1 inh confirm 183 | RNase T1 counter 166 | IDE inh confirm 144 | HEK293 tox 29
CCN(CC)c1ccc(/C=C(/C#N)c2nc3ccc(C)cc3[nH]2)c(OC(C)C)c1	TPT1 inhibitor 139, IDE cell inh 136 (not shown: Rpn11 block) | TPT1 inh confirm 130 | RNase T1 counter 124 | IDE inh confirm 152 | HEK293 tox 23
COc1cc(OC)c(OC)cc1/C=C1\Oc2cc(OCC(=O)N3Cc4ccccc4C[C@H]3C(=O)O)ccc2C1=O	TPT1 inhibitor 73, HNF4A DNA FP 61, IDE cell inh 62 (not shown: Rpn11 block) | TPT1 inh confirm 81 | RNase T1 counter 85 | IDE inh confirm 106 | HEK293 tox inactive
C=CCn1cc(/C=C/c2cc[n+](C)cc2)c2ccccc21	TPT1 inhibitor 46, IDE cell inh 22 (not shown: Rpn11 block) | TPT1 inh confirm 55 | RNase T1 counter 59 | IDE inh confirm 67 | HEK293 tox 85
OCC[n+]1ccc(/C=C/c2c[nH]c3ccccc23)cc1	TPT1 inhibitor 57, IDE cell inh 24 (not shown: Rpn11 block) | TPT1 inh confirm 59 | RNase T1 counter 65 | IDE inh confirm 39 | HEK293 tox 57
Nc1c(C(=O)Nc2nccs2)sc2nc(-c3cccs3)cc(C(F)(F)F)c12	TPT1 inhibitor 31, IDE cell inh 20 (not shown: Rpn11 block) | TPT1 inh confirm 29 | RNase T1 counter 41 | IDE inh confirm 16 | HEK293 tox inactive | IDE FP artifact inactive
COc1cc(/C=C(\C#N)c2nc3ccc(C)cc3[nH]2)c([N+](=O)[O-])cc1OC	none
CC(C)CNC(=S)N(CCCO)Cc1cc2cc3c(cc2[nH]c1=O)OCCO3	none
OCCN(CCO)c1ccc2ccccc2c1	none
CCn1cc(/C=C/c2cc[n+](C)cc2)c2ccccc21	TPT1 inhibitor 39, IDE cell inh 52 (not shown: Rpn11 block) | TPT1 inh confirm 43 | RNase T1 counter 50 | IDE inh confirm 83 | HEK293 tox 79
NC(=S)N/N=C/c1ccc(-c2ccc(Cl)c(Cl)c2)o1	none
O=C1N/C(=N\S(=O)(=O)c2ccccc2)S/C1=C\c1cc([N+](=O)[O-])ccc1O	TPT1 inhibitor 76, IDE cell inh 50 (not shown: Rpn11 block) | TPT1 inh confirm 78 | RNase T1 counter 83 | IDE inh confirm 70 | HEK293 tox inactive
COc1ccccc1CCNC(=O)CCn1c(=O)c2cccn2c2ccc(F)cc21	none
O=C1N/C(=N\S(=O)(=O)Cc2ccccc2)S/C1=C/c1cc([N+](=O)[O-])ccc1O	TPT1 inhibitor 68, IDE cell inh 40 (not shown: Rpn11 block) | TPT1 inh confirm 75 | RNase T1 counter 80 | IDE inh confirm 75 | HEK293 tox inactive
COC(=O)C1CCN(C(=O)c2ccc3nc(-c4cccc(OC)c4)oc3c2)CC1	none
